From ChEMBL document CHEMBL1134118, “Inhibition of serine proteases: activity of 1,3-diazetidine-2,4-diones” (Bioorg Med Chem Lett, 2001)
Activity calls are given as the source filed them. The rule behind the calls is not given here.

Columns and labels:
Cathepsin G = molecular target: T1, Cathepsin G (Homo sapiens, UniProt P08311); experiment: Compound was evaluated for its inhibitory activity against human cathepsin G
T1 sequence (P08311 whole entry): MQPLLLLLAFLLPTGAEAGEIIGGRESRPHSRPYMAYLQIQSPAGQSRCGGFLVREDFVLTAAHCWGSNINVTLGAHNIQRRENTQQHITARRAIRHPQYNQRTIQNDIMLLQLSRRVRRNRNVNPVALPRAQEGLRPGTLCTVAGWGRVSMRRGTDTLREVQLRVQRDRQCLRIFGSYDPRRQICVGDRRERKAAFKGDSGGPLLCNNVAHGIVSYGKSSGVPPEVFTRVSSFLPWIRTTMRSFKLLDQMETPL

Neutrophil elastase = molecular target: T2, Neutrophil elastase (Homo sapiens, UniProt P08246); experiment: Compound was evaluated for its inhibitory activity against human neutrophil elastase
T2 sequence (P08246 whole entry): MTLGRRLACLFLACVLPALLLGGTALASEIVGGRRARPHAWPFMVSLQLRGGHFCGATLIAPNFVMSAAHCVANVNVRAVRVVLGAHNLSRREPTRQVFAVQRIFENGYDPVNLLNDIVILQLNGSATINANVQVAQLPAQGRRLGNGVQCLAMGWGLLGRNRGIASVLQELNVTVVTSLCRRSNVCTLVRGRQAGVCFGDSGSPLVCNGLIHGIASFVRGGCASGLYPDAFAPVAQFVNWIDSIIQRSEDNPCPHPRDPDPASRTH
In short: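 Purified human neutrophil elastase with chromogenic substrate N-succinyl-Ala-Ala-Val-pNA. Buffer 50 mM Tris-HCl pH 8.0 containing 2 mM CaCl2.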

Plasminogen [1] = molecular target: T3, Plasminogen (Homo sapiens, UniProt P00747); experiment: Compound was evaluated for its inhibitory activity against human plasmin
T3 sequence (P00747 97-580 limits assumed): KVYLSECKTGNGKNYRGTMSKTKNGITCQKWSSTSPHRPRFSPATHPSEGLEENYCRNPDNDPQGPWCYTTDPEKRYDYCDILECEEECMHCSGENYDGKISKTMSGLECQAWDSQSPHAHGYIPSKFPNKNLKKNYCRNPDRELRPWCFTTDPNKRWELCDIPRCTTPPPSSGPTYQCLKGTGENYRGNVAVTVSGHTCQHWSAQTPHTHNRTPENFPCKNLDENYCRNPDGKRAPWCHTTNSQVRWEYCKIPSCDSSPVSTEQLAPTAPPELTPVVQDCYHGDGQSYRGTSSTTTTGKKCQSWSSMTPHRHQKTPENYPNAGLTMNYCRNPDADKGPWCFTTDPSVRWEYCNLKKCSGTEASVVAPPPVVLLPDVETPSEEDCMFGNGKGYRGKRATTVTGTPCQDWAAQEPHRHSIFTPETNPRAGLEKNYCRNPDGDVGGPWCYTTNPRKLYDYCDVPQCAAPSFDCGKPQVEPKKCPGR
T3 sequence (P00747 581-810 limits assumed): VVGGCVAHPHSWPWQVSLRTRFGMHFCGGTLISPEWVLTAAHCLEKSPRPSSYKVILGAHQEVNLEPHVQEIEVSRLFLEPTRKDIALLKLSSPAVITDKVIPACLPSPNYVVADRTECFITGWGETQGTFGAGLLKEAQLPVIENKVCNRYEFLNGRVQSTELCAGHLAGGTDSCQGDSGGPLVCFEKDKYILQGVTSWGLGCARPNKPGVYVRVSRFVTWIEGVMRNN
In short: (§1)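 Purified human plasmin assayed with chromogenic substrate Chromozym PL. Buffer 50 mM Tris-HCl pH 7.5 containing 50 mM NaCl.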

Chymase [2] = molecular target: T4, Chymase (Homo sapiens, UniProt P23946); experiment: Compound was evaluated for its inhibitory activity against human Serine protease chymase up to a concentration > 10000 nM; NA= not active
T4 sequence (P23946 whole entry): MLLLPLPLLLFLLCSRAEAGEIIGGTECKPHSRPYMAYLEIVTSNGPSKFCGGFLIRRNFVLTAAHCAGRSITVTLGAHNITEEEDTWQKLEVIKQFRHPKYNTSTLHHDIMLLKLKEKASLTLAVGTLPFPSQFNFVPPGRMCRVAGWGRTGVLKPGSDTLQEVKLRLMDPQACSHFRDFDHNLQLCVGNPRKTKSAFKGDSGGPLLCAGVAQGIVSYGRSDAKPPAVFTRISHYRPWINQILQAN
In short: (§2)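 Purified human chymase preincubated with inhibitor (DMSO solution) for 30 min at 37 °C in 0.1 M Tris–HCl pH 8.0 with 1.8 M NaCl. Reaction started with succinyl-Ala-Ala-Pro-Phe-p-nitroanilide. Absorbance at 405 nm read after 2 h at 37 °C. IC50 calculated from inhibition of p-nitroaniline formation at each concentration.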

Prothrombin = Prothrombin (Homo sapiens, UniProt P00734); experiment: Compound was evaluated for its inhibitory activity against human thrombin
In short: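 Purified thrombin with a chromogenic substrate. Buffer 0.1 M Tris-HCl pH 8.0 containing 10 mM CaCl2 and 0.1 M NaCl.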

Serine protease 1 = molecular target: T5, Serine protease 1 (Bos taurus, UniProt P00760); experiment: Compound was evaluated for its inhibitory activity against bovine pancreatic trypsin
T5 sequence (P00760 whole entry): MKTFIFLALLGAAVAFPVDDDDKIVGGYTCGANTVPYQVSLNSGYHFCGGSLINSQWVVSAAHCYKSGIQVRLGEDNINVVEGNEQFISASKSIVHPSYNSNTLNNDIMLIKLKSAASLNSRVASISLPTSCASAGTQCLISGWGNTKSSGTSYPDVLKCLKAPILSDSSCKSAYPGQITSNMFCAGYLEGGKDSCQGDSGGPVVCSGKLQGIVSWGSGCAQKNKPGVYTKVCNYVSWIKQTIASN
In short: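 Purified trypsin with a chromogenic substrate. Buffer 50 mM Tris-HCl pH 8.0 containing 2 mM CaCl2.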

Chymase [3] = molecular target: T4, Chymase; experiment: Compound was evaluated for its inhibitory activity against human Serine protease chymase; in short: as §2
[4] = Half life was determined; type: ADME; conditions: sodium methoxide 10 mM in methanol, 21 °C
In short: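 Chemical stability: 1 μmol compound added to 1 mL of 10 mM sodium methoxide in methanol, stirred at 21 °C. Aliquots removed every 2 h and analysed by reverse-phase HPLC to give t1/2.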

Plasminogen [5] = molecular target: T3, Plasminogen; experiment: Compound was evaluated for its inhibitory activity against human plasmin up to a concentration > 1000 nM; NA= not activity; conditions: in the assay text read “> 10000 nM” for “> 1000 nM”; in short: as §1

| Compound | IC50 (Neutrophil elastase) | IC50 (Prothrombin) | IC50 (Serine protease 1) | IC50 (Chymase [3]) | other results |
| --- | --- | --- | --- | --- | --- |
| CCN1C(=O)N(CC)C1=O | 58 nM | 5600 nM | 39000 nM |  | IC50 (Cathepsin G): 740 nM; IC50 (Plasminogen [1]): > 10000 nM; IC50 (Chymase [2]): Not Active |
| O=C1N(Cc2ccc3c(c2)OCO3)C(=O)N1Cc1ccc2c(c1)OCO2 |  |  |  | 0.85 nM |  |
| O=C1N(Cc2ccccc2)C(=O)N1Cc1ccccc1 | 100 nM | 72 nM | 39 nM | 4 nM | IC50 (Plasminogen [1]): 2900 nM; half-life [4]: 9.5 h |
| O=C1N(c2ccc3c(c2)OCO3)C(=O)N1c1ccc2c(c1)OCO2 |  |  |  | 48 nM |  |
| Cc1ccc(N2C(=O)N(c3ccc(C)cc3)C2=O)cc1 | 230 nM | 2300 nM | 200 nM | 140 nM | NA (Plasminogen [5]): inactive |
| COc1cccc(CN2C(=O)N(Cc3cccc(OC)c3)C2=O)c1 |  |  |  | 2.3 nM |  |
| COc1ccc(CN2C(=O)N(Cc3ccc(OC)cc3)C2=O)cc1 |  |  |  | 2 nM |  |
| CCOC(=O)CN1C(=O)N(CC(=O)OCC)C1=O |  |  |  |  | IC50 (Chymase [2]): Not Active |
